Active and inactive are the calls of the source. The rule behind the calls is not given here. Residues, ends and D or L forms follow the SMILES beside them. *: point of attachment. Acridin9yl(1-NO2,4-Me) = Cc1ccc([N+](=O)[O-])c2c(*)c3ccccc3nc12; X1 = O=C(c1ccc([N+](=O)[O-])c2c(=O)c3ccccc3[nH]c12)*; Acridone(4-CO) = O=C(c1cccc2c(=O)c3ccccc3[nH]c12)*; X2 = O=[N+]([O-])c1cccc2nc3ccccc3c(*)c12; Ahx = NCCCCCC(=O)O; GABA = NCCCC(=O)O; βAla = NCCC(=O)O
Columns and labels:
[1] = tested on: A549; test: Anticancer activity against human A549 cells assessed as cell viability by MTT assay; type: functional, cell-based
In short: (§1)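 Cells kept in RPMI 1640 with 10% FBS, 2 mM L-glutamine, penicillin/streptomycin, 37 °C, 5% CO2. Exponentially growing cells exposed continuously to a range of concentrations (10 mM DMSO stocks) for three to four generation times. MTT added for 4 h at 37 °C; formazan read on plate reader. IC50 taken from survival–dose curves versus untreated controls. At least two independent experiments, each in duplicate.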

[2] = target: T1, DNA topoisomerase 1 (Homo sapiens) (UniProt P11387); test: Inhibition of human topoisomerase I mediated DNA relaxation at 1 to 100 uM
T1 sequence (whole entry): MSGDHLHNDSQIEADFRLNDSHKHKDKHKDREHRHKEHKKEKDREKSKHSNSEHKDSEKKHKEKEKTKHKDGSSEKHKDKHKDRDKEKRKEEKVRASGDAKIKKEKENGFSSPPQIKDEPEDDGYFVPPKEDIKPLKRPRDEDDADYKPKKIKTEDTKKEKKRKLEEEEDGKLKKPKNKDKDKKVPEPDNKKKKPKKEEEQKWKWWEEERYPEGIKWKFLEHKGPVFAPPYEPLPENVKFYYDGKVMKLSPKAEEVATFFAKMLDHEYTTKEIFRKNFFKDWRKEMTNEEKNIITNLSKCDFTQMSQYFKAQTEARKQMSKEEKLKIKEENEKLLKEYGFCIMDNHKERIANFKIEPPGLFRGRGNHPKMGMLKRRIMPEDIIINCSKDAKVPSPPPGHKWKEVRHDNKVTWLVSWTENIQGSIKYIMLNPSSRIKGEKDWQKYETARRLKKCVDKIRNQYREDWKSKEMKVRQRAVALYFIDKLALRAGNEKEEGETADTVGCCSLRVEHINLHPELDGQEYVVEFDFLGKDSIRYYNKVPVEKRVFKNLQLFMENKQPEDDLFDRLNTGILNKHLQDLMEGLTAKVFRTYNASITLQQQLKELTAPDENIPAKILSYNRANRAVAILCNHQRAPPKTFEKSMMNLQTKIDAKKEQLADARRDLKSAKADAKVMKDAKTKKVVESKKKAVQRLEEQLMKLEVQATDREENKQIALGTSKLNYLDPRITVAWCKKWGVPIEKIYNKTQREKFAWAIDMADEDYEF
In short: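 Relaxation of 200 ng supercoiled pBR322 DNA by purified human topoisomerase I, in 10 mM Tris-HCl pH 7.5, 7.5 mM MgCl2, 60 mM KCl. Run 30 min at 37 °C, stopped with SDS/EDTA loading buffer. Products resolved on 1.2% agarose in TBE at 0.5 V/cm for 18 h, stained with ethidium bromide, imaged under UV.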

[3] = tested on: HL-60; test: Anticancer activity against human HL60 cells assessed as cell viability by MTT assay; type: functional, cell-based; in short: as §1
[4] = tested on: HL-60; test: Cell cycle arrest in human HL60 cells assessed as accumulation at M phase after 24 hrs by flow cytometry; type: functional, cell-based
[5] = target: DNA topoisomerase II alpha (Homo sapiens) (UniProt P11388); test: Inhibition of human topoisomerase II mediated DNA relaxation at 1 to 100 uM
[6] = tested on: A549; test: Cell cycle arrest in human A549 cells assessed as accumulation at G2 phase after 72 hrs by flow cytometry; type: functional, cell-based
[7] = tested on: A549; test: Cell cycle arrest in human A549 cells assessed as accumulation at M phase after 24 hrs by flow cytometry; type: functional, cell-based
[8] = tested on: A549; test: Cell cycle arrest in human A549 cells assessed as accumulation at M phase after 72 hrs by flow cytometry; type: functional, cell-based
[9] = tested on: HL-60; test: Cell cycle arrest in human HL60 cells assessed as accumulation at S phase after 24 hrs by flow cytometry; type: functional, cell-based
[10] = tested on: HL-60; test: Cell cycle arrest in human HL60 cells assessed as accumulation at M phase after 72 hrs by flow cytometry; type: functional, cell-based
[11] = tested on: HL-60; test: Induction apoptosis in human HL60 cells assessed as change in nuclear morphology at 25 uM after 24 to 72 hrs by fluorescence microscopy; type: functional, cell-based
[12] = tested on: HL-60; test: Cell cycle arrest in human HL60 cells assessed as accumulation at early S phase after 72 hrs by flow cytometry; type: functional, cell-based
[13] = tested on: A549; test: Cell cycle arrest in human A549 cells assessed as accumulation at early S phase after 72 hrs by flow cytometry; type: functional, cell-based
[14] = tested on: A549; test: Cell cycle arrest in human A549 cells assessed as accumulation at S phase after 24 hrs by flow cytometry; type: functional, cell-based
[15] = tested on: HL-60; test: Cell cycle arrest in human HL60 cells assessed as accumulation at G2 phase after 72 hrs by flow cytometry; type: functional, cell-based
[16] = tested on: HL-60; test: Cell cycle arrest in human HL60 cells assessed as accumulation at G2 phase after 24 hrs by flow cytometry; type: functional, cell-based
[17] = tested on: A549; test: Cell cycle arrest in human A549 cells assessed as accumulation at G2 phase after 24 hrs by flow cytometry; type: functional, cell-based

Chain of DNA topoisomerase II alpha (Homo sapiens) (P11388 whole entry, looked up): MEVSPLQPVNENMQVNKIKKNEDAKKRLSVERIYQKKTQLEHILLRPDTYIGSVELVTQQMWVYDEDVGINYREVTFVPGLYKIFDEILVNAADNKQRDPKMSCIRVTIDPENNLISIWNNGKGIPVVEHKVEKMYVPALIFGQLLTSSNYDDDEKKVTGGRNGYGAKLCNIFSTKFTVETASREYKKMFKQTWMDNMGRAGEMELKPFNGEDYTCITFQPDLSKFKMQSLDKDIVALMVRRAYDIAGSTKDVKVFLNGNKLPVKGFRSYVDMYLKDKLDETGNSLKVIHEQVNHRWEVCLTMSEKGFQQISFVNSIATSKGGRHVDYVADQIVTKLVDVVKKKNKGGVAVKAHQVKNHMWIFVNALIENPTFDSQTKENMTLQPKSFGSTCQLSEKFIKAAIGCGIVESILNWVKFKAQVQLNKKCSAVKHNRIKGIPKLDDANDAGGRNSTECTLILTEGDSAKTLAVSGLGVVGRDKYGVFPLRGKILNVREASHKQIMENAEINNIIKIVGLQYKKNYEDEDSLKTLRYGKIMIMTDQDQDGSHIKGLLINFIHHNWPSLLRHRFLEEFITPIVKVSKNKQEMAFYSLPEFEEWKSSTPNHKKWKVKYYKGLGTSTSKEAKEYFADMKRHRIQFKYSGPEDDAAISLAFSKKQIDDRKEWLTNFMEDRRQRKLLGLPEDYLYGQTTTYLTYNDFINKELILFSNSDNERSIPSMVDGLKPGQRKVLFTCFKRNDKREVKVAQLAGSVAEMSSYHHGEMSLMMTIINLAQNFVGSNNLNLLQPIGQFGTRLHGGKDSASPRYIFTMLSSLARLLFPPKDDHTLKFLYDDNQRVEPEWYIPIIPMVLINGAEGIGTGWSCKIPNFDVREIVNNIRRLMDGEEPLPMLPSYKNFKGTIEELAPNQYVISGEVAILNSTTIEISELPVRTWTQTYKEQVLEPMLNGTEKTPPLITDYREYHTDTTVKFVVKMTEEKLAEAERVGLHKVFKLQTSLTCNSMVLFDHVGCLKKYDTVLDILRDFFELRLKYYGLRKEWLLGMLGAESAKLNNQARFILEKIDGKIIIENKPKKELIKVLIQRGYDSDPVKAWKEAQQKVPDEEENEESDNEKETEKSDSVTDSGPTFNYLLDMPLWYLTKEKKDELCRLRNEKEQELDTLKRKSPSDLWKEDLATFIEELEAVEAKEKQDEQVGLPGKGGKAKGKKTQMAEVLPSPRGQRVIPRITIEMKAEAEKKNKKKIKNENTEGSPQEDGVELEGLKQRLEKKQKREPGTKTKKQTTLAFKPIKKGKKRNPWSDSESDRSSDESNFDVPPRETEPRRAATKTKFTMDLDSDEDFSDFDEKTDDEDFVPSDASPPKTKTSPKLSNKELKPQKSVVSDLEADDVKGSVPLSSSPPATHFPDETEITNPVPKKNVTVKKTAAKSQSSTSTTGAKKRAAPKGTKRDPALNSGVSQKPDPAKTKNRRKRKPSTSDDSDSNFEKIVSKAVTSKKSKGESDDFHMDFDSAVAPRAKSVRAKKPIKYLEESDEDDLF

Compound | IC50 [1] | IC50 [3] | further results
C[C@@H](O)[C@H](Nc1ccc(O)c2c1C(=O)c1ccccc1C2=O)C(=O)N[C@@H](CCCCN)C(=O)N1CCC[C@H]1C(=O)N[C@@H](CCCNC(=N)N)C(=O)O | 14.2 µM | 32.4 µM | inhibition [2]: Active
C[C@@H](O)[C@H](NC(=O)[C@H](CCCCN)NC(=O)[C@@H]1CCCN1C(=O)[C@H](CCCNC(=N)N)Nc1ccc(O)c2c1C(=O)c1ccccc1C2=O)C(=O)O | > 100 µM | > 100 µM | 
O=C(O)c1ccc([N+](=O)[O-])c2c(=O)c3ccccc3[nH]c12 | > 100 µM | > 100 µM | 
Cc1ccc([N+](=O)[O-])c2c(NCCCCCC(=O)O)c3ccccc3nc12 | 18.7 µM | 17.5 µM | 
Cc1ccc([N+](=O)[O-])c2c(NCCCC(=O)O)c3ccccc3nc12 | 17.6 µM | 15.5 µM | Activity [4]: Active; inhibition [5]: inactive; Activity [6]: Active; Activity [7]: Active; Activity [8]: Active; Activity [9]: Active; Activity [10]: Active; Activity [11]: Active; Activity [12]: Active; Activity [13]: Active; Activity [14]: Active; Activity [15]: Active; Activity [16]: Active; Activity [17]: Active
O=C(O)CCNc1c2ccccc2nc2cccc([N+](=O)[O-])c12 | 6 µM | 18.9 µM | 
O=C1CCC(=O)c2c1c(O)c1ccccc1c2O | 15.8 µM | 15.8 µM | inhibition [2]: Active
C[C@H](N)C(=O)NCCCC[C@H](NC(=O)[C@@H]1CCCN1C(=O)[C@H](CCCNC(=N)N)Nc1ccc(O)c2c1C(=O)c1ccccc1C2=O)C(=O)N[C@H](C(=O)O)[C@@H](C)O | > 100 µM | > 100 µM | 
CC(C)[C@H](N)C(=O)NCCCC[C@H](NC(=O)[C@@H]1CCCN1C(=O)[C@H](CCCNC(=N)N)Nc1ccc(O)c2c1C(=O)c1ccccc1C2=O)C(=O)N[C@H](C(=O)O)[C@@H](C)O | 41.5 µM |  | 
CC[C@H](C)[C@H](N)C(=O)NCCCC[C@H](NC(=O)[C@@H]1CCCN1C(=O)[C@H](CCCNC(=N)N)NC(=O)c1ccc([N+](=O)[O-])c2c(=O)c3ccccc3[nH]c12)C(=O)N[C@H](C(=O)O)[C@@H](C)O (X1-RPK(Ile)T-OH) | 38.9 µM | > 100 µM | 
CC[C@H](C)[C@H](N)C(=O)NCCCC[C@H](NC(=O)[C@@H](NC(=O)c1ccc([N+](=O)[O-])c2c(=O)c3ccccc3[nH]c12)[C@@H](C)O)C(=O)N1CCC[C@H]1C(=O)N[C@@H](CCCNC(=N)N)C(=O)O (X1-TK(Ile)PR-OH) | > 100 µM | > 100 µM | 
CC[C@H](C)[C@H](N)C(=O)NCCCC[C@H](NC(=O)[C@@H]1CCCN1C(=O)[C@H](CCCNC(=N)N)NC(=O)CCCCCNc1c2ccccc2nc2c(C)ccc([N+](=O)[O-])c12)C(=O)N[C@H](C(=O)O)[C@@H](C)O ({Acridin9yl(1-NO2,4-Me)-Ahx}-RPK(Ile)T-OH) | 47.3 µM | 23.2 µM | 
Cc1ccc([N+](=O)[O-])c2c(NCCCCCC(=O)N[C@@H](CCCNC(=N)N)C(=O)N3CCC[C@H]3C(=O)N[C@@H](CCCCN)C(=O)N[C@H](C(=O)O)[C@@H](C)O)c3ccccc3nc12 ({Acridin9yl(1-NO2,4-Me)-Ahx}-RPKT-OH) | 25.6 µM | 22.1 µM | 
CC[C@H](C)[C@H](N)C(=O)NCCCC[C@H](NC(=O)[C@@H](NC(=O)CCCCCNc1c2ccccc2nc2c(C)ccc([N+](=O)[O-])c12)[C@@H](C)O)C(=O)N1CCC[C@H]1C(=O)N[C@@H](CCCNC(=N)N)C(=O)O ({Acridin9yl(1-NO2,4-Me)-Ahx}-TK(Ile)PR-OH) | 8.7 µM | 11.3 µM | 
Cc1ccc([N+](=O)[O-])c2c(NCCCCCC(=O)N[C@H](C(=O)N[C@@H](CCCCN)C(=O)N3CCC[C@H]3C(=O)N[C@@H](CCCNC(=N)N)C(=O)O)[C@@H](C)O)c3ccccc3nc12 ({Acridin9yl(1-NO2,4-Me)-Ahx}-TKPR-OH) | 15 µM | 13.2 µM | 
Cc1ccc([N+](=O)[O-])c2c(NCCCC(=O)N[C@H](C(=O)N[C@@H](CCCCNC(=O)CN)C(=O)N3CCC[C@H]3C(=O)N[C@@H](CCCNC(=N)N)C(=O)O)[C@@H](C)O)c3ccccc3nc12 ({Acridin9yl(1-NO2,4-Me)-GABA}-TK(Gly)PR-OH) | 3 µM | 17.2 µM | Activity [4]: Active; inhibition [5]: inactive; Activity [6]: Active; Activity [7]: Active; Activity [8]: Active; Activity [9]: Active; Activity [10]: Active; Activity [11]: inactive; Activity [12]: Active; Activity [13]: Active; Activity [14]: Active; Activity [15]: Active; Activity [16]: Active; Activity [17]: Active
Cc1ccc([N+](=O)[O-])c2c(NCCC(=O)N[C@H](C(=O)N[C@@H](CCCCNC(=O)CN)C(=O)N3CCC[C@H]3C(=O)N[C@@H](CCCNC(=N)N)C(=O)O)[C@@H](C)O)c3ccccc3nc12 ({Acridin9yl(1-NO2,4-Me)-βAla}-TK(Gly)PR-OH) | 76.5 µM | 55.5 µM | 
C[C@@H](O)[C@H](NC(=O)[C@H](CCCCNC(=O)CN)NC(=O)[C@@H]1CCCN1C(=O)[C@H](CCCNC(=N)N)NC(=O)c1cccc2c(=O)c3ccccc3[nH]c12)C(=O)O ({Acridone(4-CO)}-RPK(Gly)T-OH) | > 100 µM | > 100 µM | 
CC[C@H](C)[C@H](N)C(=O)NCCCC[C@H](NC(=O)[C@@H]1CCCN1C(=O)[C@H](CCCNC(=N)N)NC(=O)c1cccc2c(=O)c3ccccc3[nH]c12)C(=O)N[C@H](C(=O)O)[C@@H](C)O ({Acridone(4-CO)}-RPK(Ile)T-OH) | > 100 µM | > 100 µM | 
C[C@@H](O)[C@H](NC(=O)c1cccc2c(=O)c3ccccc3[nH]c12)C(=O)N[C@@H](CCCCNC(=O)CN)C(=O)N1CCC[C@H]1C(=O)N[C@@H](CCCNC(=N)N)C(=O)O ({Acridone(4-CO)}-TK(Gly)PR-OH) | > 100 µM | > 100 µM | 
C[C@@H](O)[C@H](NC(=O)[C@H](CCCCNC(=O)CN)NC(=O)[C@@H]1CCCN1C(=O)[C@H](CCCNC(=N)N)NC(=O)CCNc1c2ccccc2nc2cccc([N+](=O)[O-])c12)C(=O)O ({X2-βAla}-RPK(Gly)T-OH) | 33.9 µM | 71.5 µM | 

From ChEMBL document CHEMBL1772950, “Solid phase synthesis and biological activity of tuftsin conjugates” (J Med Chem, 2011)
